Bioassay records as filed in PubChem BioAssay.
CTSL1 counter – cathepsin L1 inhibition, PFM18AAP counter-screen. recombinant F. hepatica cathepsin L1, Z-Leu-Arg-MCA fluorescence. inhibition, % at 5.96 µM. actives 0.49% (n = 300,000). AID 1906;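 active means inhibition above the mean of all tested compounds plus 3 SD, set per screening campaign, cut at about 17% in these data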;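 further: 0% = plate median of test compound wells and 100% = 1 µM Z-Phe-Ala-diazomethylketone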
DAGLB inh – diacylglycerol lipase beta (human) inhibition; inhibition, % at 5.17 µM; HEK293T DAGLB membrane lysate, EnzChek fluorogenic substrate; actives 0.059% (n = 340,000); AID 504411; Q8NCG7; in the data active means inhibition above about 34%;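 further: 0% = enzyme with vehicle and 100% = wells lacking enzyme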
NRP1-CendR mod – modulators of CendR peptide binding to human neuropilin-1. O14786. actives 0.85% (n = 360,000). FAM-RPARPAR peptide binding to NRP-1, fluorescence polarization. inhibition, % at 25 µM;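 active means inhibition or corrected inhibition above about 18%, plus a signal ratio from 0.5 to 1.5, limit read from the data, passing the limit was not always enough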
UCH37 DUB inh – inhibitors of human deubiquitinating enzyme UCH37. Q9Y5K5. purified proteasome/UCH37, Ub-AMC cleavage fluorescence. inhibition, % (test concentration not listed). actives 0.33% (n = 330,000);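 active means mean inhibition over replicate wells above about 20%, limit read from the data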;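 further: 0% = compound-free wells with enzyme and 100% = wells lacking proteasome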
Target sequence (Q9Y5K5 whole entry, looked up): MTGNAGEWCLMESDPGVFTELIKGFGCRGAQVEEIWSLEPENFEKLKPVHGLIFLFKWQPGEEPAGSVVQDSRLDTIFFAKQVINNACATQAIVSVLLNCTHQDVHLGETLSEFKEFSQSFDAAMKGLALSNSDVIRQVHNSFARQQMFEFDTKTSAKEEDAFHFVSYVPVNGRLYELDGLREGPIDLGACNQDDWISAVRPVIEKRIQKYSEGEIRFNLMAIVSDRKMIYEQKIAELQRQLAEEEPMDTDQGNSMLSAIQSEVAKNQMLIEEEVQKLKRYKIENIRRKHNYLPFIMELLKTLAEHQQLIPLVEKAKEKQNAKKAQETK
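system = Proteasome-associated human UCH37 deubiquitinase | amount = 0.15 nM proteasome as dispensed | medium = pH 7.4 Tris-HCl (50 mM) with ovalbumin, ATP-MgCl2, DTT | incubation = 30 min preincubation with enzyme, 25 min cleavage at room temperature | detection = AMC fluorescence 355/460 nm | read-out basis = percent inhibition | controls = no-proteasome and no-compound wells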
MT1-MMP act inh – MT1-MMP (human) activation inhibition. P50281. HT1080 RFP-PRO-GFP cells, GFP/RFP ratio fluorescence, overnight; percent of plate control window, DMSO zero. GFP/RFP ratio change, % at 20 µM. actives 0.061% (n = 360,000). AID 651647;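 active means GFP/RFP ratio change of at least 30% with cell ATP level not reduced by more than half and red fluorescence within 50% of control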
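Assay system – RFP-PRO-GFP reporter HT1080 cells · Compound dosing – single dose of 20 µM compound, 1% DMSO final · Incubation – overnight compound exposure at 37 °C · Measure – GFP/RFP fluorescence ratio · Benchmarks – DMSO wells and RFP-L50D-GFP cells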
Starred values were filed as active, the others as inactive; i = inactive; / = no result shown. The list is not random: actives were taken first. Their share in the collection is about 1.5%.

SMILES	CTSL1 counter	DAGLB inh	NRP1-CendR mod	UCH37 DUB inh	MT1-MMP act inh
Cc1ccc(S(=O)(=O)N=C(c2ccc(Cl)cc2)N2CCOCC2)cc1	/	/	/	7.6	/
COc1ccc(-n2nnc3c(SCC(=O)NCc4ccco4)ncnc32)cc1	0.6	-2.6	35.7*	2.6	2.8
Cc1cc(C)n2nc(-c3ccc(F)cc3)cc2n1	/	-2.6	2.2	/	0.1
Cc1ccc(C)c(S(=O)(=O)Nc2cc(SCC(=O)O)c(O)c3ccccc23)c1	-6.7	2.7	-7.7	23.3*	-28.3
O=C(O)CNC(=O)CC1S/C(=N/N=Cc2ccccc2O)NC1=O (stereo not drawn)	/	/	/	10.5	/
O=C(NC(O)C(=O)c1ccccc1)c1ccc(F)cc1 (stereo not drawn)	18.3*	-0.9	-9.4	2.8	0.2
CCOc1ccc(N(CC(=O)NN=Cc2ccccn2)S(=O)(=O)c2ccc(Cl)cc2)cc1	/	/	/	3.6	/
Cc1ccsc1C=NNC(=O)CSCc1ccc(Cl)cc1	/	/	/	0.8	/
COc1ccc(CNC(=O)C2(CC3CC(c4ccccc4)=NO3)CCN(C(=O)C3CCCC3)CC2)cc1 (stereo not drawn)	-1.9	-0.1	-12.8	30.5*	1.5
Cc1ccc(S(=O)(=O)N(C)C)cc1NC(=O)C1CCN(C(=O)Nc2ccccc2)CC1	/	-5.6	1.0	-0.7	2.9
COc1cc(/C=C2\SC(=S)N(Nc3ccccc3)C2=O)ccc1O	-2.3	5.2	-185.6	7.2	-33.7
COC(=O)c1cnc(Oc2ccc(NC(=O)NC(=O)c3ccccc3Cl)cc2)cc1C(F)(F)F	-4.6	-5.2	28.6*	0.6	1.2
CCCn1c(SCC(=O)Nc2nnc(-c3ccccc3)s2)nnc1-c1ccccn1	-0.5	6.6	26.7*	1.1	-2.7
Cc1[nH]n(-c2ccccc2)c(=O)c1C=NNC(=O)COc1ccccc1[N+](=O)[O-]	/	/	/	8.2	/
COc1ccc(Cl)cc1NC(=S)NNC(=O)CC(C)C	26.6*	-0.9	-2.2	0.3	-0.8
CN(C(=O)c1cc2c(=O)n3ccccc3nc2n1C)C1CCCCC1	18.0*	-0.7	3.3	i	-1.3
CSCCC(NC(=O)c1ccco1)C(=O)NCC(c1ccco1)N1CCCCC1 (stereo not drawn)	/	0.6	6.4	3.3	-1.0
CC(Sc1nnc(-c2cccnc2)o1)C(=O)NC1CCCC1 (stereo not drawn)	/	-1.4	22.1*	4.5	0.5
COc1cccc(NC(=O)c2cc3cccc(OC)c3o/c2=N\O)c1	-0.1	/	/	/	/
O=C(NCC(=O)N1CCN(c2ccccc2)CC1)c1ccco1	-2.6	-0.3	26.7*	-0.5	0.9
COc1ccc(C2=C/C(=C\c3ccc(OC(C)=O)cc3)C(=O)O2)cc1	-3.4	-1.6	107.5*	0.8	2.6
CCSc1nc2ccccc2n1Cc1cccc([N+](=O)[O-])c1	1.8	-2.8	22.6*	4.0	0.4
CCC(C)NC(=O)[C@H]1N2C(=O)c3c(ccc(OC)c3OC)C2SC1(C)C (stereo partly drawn)	-3.8	-3.1	-0.2	-15.7	-1.3
Cc1ccccc1CS(=O)(=O)CCC(=O)NCCCN1CCN(c2ccccc2F)CC1	-1.1	-0.5	2.7	32.6*	-1.7
O=C(O)[C@H](Cc1ccccc1)NC(=O)N1CCN(c2ccccc2)CC1	17.2*	1.0	6.4	3.2	1.5
SMILES	CTSL1 counter	DAGLB inh	NRP1-CendR mod	UCH37 DUB inh	MT1-MMP act inh
O=C(/C=C/c1cccc(Br)c1)OCC(=O)N1CCN(c2ccccc2)CC1	/	-3.8	27.1*	2.3	4.2
Cc1ccc(CC2S/C(=N/N=Cc3ccco3)NC2=O)cc1 (stereo not drawn)	/	/	/	5.1	/
CC(NC(=O)Cn1nc(C(F)(F)F)c2c1CCC2)c1ccccc1 (stereo not drawn)	16.9*	-1.9	5.7	-2.0	3.0
Cn1c(Cn2c(=O)sc3ccccc32)nnc1SCC(=O)N1CCN(c2ccccc2)CC1	2.0	-7.4	27.0*	4.2	4.0
COc1cc([N+](=O)[O-])cc(C=NNC(=O)C(C)Nc2cccc(C)c2)c1O (stereo not drawn)	/	/	/	7.6	/
CCc1ccc(C2CC(=O)N(c3cccc(F)c3)C3=C2C(=O)OC3)cc1 (stereo not drawn)	5.0	-1.2	26.9*	1.4	-3.7
O=C(O)c1cccc2c1-c1ccc(Cl)cc1C2=O	/	1.1	9.8	/	2.4
Cc1ccc(C(=O)NCC(=O)OCC(=O)c2cc(C)n(Cc3ccco3)c2C)cc1	-15.2	-5.5	33.2*	-2.4	-0.3
CCCCC[C@@H](C)N1C[C@H](COCc2ccccc2)Oc2cc(N3CC[C@H](O)C3)ccc2S1(=O)=O	/	/	19.9*	/	-12.7
CCc1ccc2[nH]c3nc(NN=Cc4ccc(O)cc4O)nnc3c2c1	/	/	/	1.6	/
COc1cccc(C(=O)NN=c2sc3ccccc3n2C)c1	/	/	/	3.7	/
Cn1nc(-c2ccccc2)c(C=NO)c1Cl	/	/	/	0.1	/
Cc1ccccc1CS(=O)(=O)c1nnc([C@H](Cc2ccccc2)NC(=O)OC(C)(C)C)o1	28.9*	3.3	-4.7	1.1	13.5
NC(=O)c1cc2cc(Br)ccc2oc1=NNC(=O)c1cccc(F)c1	/	/	/	1.9	/
CCOc1ccc(-n2c(Cc3cc(=O)[nH]c(=O)[nH]3)nnc2SC(C)C)cc1	-2.5	2.0	38.4*	3.4	-2.0
CC(=NNC(=O)CNC(=O)c1ccncc1)c1ccc(C)cc1	/	/	/	3.0	/
Cc1ccc(NC(=O)CC2S/C(=N/N=C\C=C\c3ccccc3)NC2=O)cc1Cl (stereo not drawn)	/	/	/	6.1	/
CCOC(=O)[C@@H]1[C@H]2COc3ccc(Br)cc3[C@@H]2N2C(=O)N(c3ccc(F)cc3)C(=O)[C@@]12C	/	-4.2	11.7	20.4*	-1.0
COc1cccc(C=NN=C(N)c2nonc2N)c1O	/	/	/	4.1	/
C(=NNc1nc(N2CCOCC2)nc(N2CCOCC2)n1)c1ccncc1	/	/	/	2.9	/
CCOc1ccccc1-c1ccc(C(=O)NCc2ccccc2)o1	-4.9	-10.3	27.3*	-14.9	-4.2
Cc1cccc(NN=Cc2ccncc2)c1	/	/	/	11.9	/
COCCCn1c(=C(C#N)C(=O)NC(C)C)sc(=Cc2ccccc2OC(F)F)c1=O	/	/	/	-12.2	/
S=c1[nH]nc(-c2ccco2)n1N=Cc1ccccc1	/	/	/	7.0	/
COc1ccc(C2=CN(Cc3ccccc3)C(c3ccccc3)CC2=O)cc1 (stereo not drawn)	/	3.9	20.7*	-4.4	-1.2
Cc1cc(C(=O)N/N=C/c2cc(Br)cc(Br)c2OC(=O)c2cccc(F)c2)n[nH]1	0.0	1.6	20.3*	/	-13.8
COc1ccc(C=NNC(=O)CCCCCNC(=O)c2ccccc2)cc1	/	/	/	1.8	/
C#CCOCCOCCOCCNc1nc(N2CCN(C(=O)C([C@@H](C)CC)n3cc(C(N)COC(=O)C(F)(F)F)nn3)CC2)nc(N2CCN(C(=O)[C@H](CCCCN)n3cc(C(N)[C@H](C)CC)nn3)CC2)n1 (stereo partly drawn)	31.5*	/	/	-0.9	/
CCOc1ccc(NC(=O)C2CC3CCC2C3)cc1 (stereo not drawn)	-0.2	/	27.5*	1.8	1.6
